Measured values published in ChEMBL document CHEMBL2440024, “Design, Synthesis, and Biological Evaluation of Novel Conformationally Constrained Inhibitors Targeting EGFR” (ACS Med Chem Lett, 2013).
The source made the active and inactive calls. The rule behind the calls is not given here.

Legend:
[1] = target: T1, Epidermal growth factor receptor (Homo sapiens, UniProt P00533); assay: Ratio of IC50 for wild type EGFR in human A431 cells to IC50 for wild type EGFR (unknown origin); format: cell-based; details: A-431
T1 sequence (P00533 whole entry): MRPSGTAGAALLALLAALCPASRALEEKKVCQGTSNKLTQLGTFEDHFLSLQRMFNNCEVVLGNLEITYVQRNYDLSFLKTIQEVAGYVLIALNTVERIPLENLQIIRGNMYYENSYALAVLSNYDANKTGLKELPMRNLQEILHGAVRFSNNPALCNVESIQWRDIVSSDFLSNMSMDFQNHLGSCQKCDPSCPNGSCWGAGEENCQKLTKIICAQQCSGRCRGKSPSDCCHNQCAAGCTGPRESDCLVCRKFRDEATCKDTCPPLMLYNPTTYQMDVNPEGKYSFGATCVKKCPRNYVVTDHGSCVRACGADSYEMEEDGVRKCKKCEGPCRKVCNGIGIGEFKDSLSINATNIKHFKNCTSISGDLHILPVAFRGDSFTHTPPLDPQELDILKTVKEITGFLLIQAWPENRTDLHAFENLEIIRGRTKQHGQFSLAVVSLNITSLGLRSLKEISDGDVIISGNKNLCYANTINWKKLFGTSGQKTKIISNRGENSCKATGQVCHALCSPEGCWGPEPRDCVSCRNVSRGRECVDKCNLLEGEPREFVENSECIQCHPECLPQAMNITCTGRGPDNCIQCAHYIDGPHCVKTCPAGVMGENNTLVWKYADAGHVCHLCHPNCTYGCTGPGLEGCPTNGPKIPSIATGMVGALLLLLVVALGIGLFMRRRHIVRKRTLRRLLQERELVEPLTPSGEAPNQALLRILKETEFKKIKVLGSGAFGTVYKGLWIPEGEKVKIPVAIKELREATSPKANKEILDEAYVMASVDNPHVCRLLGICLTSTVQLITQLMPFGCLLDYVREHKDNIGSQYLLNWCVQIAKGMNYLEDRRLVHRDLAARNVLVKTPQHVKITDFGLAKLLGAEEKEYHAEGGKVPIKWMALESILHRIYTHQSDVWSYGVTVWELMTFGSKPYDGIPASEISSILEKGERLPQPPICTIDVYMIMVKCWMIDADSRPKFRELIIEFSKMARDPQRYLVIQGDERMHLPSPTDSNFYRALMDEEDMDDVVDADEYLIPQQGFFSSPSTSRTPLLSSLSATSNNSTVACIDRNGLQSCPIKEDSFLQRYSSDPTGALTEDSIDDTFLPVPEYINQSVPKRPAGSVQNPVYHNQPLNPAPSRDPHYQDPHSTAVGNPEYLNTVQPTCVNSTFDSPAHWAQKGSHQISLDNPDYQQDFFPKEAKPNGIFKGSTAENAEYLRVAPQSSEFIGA

[2] = target: T1, Epidermal growth factor receptor; assay: Inhibition of wild type EGFR (unknown origin) incubated for 5 mins prior to ATP addition measured after 30 mins by HTRF method
[3] = tested on: Epidermal growth factor receptor (Homo sapiens), P00533 [T790M]; assay: Inhibition of EGFR T790M mutant (unknown origin) incubated for 5 mins prior to ATP addition measured after 30 mins by HTRF method; format: protein assay
Epidermal growth factor receptor (Homo sapiens), P00533 [T790M], sequence (P00533 whole entry T790M): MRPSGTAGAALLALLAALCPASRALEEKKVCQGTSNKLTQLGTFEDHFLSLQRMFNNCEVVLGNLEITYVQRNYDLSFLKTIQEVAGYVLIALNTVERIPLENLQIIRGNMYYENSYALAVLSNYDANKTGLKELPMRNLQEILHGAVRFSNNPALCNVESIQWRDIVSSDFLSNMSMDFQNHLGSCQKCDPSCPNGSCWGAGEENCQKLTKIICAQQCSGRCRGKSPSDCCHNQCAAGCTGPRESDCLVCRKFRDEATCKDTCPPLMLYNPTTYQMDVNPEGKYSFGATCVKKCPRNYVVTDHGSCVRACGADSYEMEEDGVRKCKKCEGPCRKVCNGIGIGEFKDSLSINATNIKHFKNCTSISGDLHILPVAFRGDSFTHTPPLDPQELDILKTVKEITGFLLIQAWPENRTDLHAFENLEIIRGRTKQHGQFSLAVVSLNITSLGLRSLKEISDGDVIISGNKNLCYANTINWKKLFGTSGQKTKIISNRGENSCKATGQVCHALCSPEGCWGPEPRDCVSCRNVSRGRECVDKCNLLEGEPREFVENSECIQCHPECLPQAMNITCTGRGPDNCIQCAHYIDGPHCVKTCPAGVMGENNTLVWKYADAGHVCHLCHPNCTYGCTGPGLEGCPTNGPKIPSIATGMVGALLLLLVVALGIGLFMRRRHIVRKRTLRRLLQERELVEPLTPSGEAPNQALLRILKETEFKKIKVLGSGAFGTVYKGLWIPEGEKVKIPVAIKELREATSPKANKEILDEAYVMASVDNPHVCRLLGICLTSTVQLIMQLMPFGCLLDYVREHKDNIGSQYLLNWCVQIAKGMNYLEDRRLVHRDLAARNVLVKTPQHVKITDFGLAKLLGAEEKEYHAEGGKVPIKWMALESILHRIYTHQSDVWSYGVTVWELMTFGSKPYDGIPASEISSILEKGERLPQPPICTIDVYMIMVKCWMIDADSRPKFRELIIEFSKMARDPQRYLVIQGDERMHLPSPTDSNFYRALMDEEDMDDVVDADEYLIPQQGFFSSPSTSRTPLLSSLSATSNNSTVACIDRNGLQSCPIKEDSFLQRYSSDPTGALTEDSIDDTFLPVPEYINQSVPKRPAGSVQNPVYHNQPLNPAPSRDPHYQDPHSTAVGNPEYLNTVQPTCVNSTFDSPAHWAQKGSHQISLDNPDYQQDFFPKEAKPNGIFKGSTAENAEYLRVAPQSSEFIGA

[4] = tested on: Mus musculus; assay: Toxicity in nude mouse xenografted with human A431 cells assessed as weight loss at 200 mg/kg/day, po qd after 12 days; format: organism-based, A-431; design: route oral; details: in vivo, 288 h
Procedure, shortened: (§1)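 A431 xenograft; dosing began once tumours reached 50–150 mm³. Mice randomized, n = 6/group, given test agent, gefitinib reference or vehicle by oral gavage once daily at 200 mg/kg/day. Body weight and tumour volume recorded twice weekly; mortality and weight loss noted over treatment (tumour mass read on days 0, 4, 7, 10, 12).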

[5] = tested on: Mus musculus; assay: Toxicity in nude mouse xenografted with human A431 cells assessed as mortality at 200 mg/kg/day, po qd after 12 days; format: organism-based, A-431; design: route oral; details: in vivo, 288 h; procedure, shortened: as §1
[6] = tested on: A-431; assay: animal or person; format: functional, Homo sapiens; details: Mus musculus, A-431, 288 h, route oral, read-out: TGI
[7] = tested on: Mus musculus; assay: Oral bioavailability in BALB/c mouse at 10 mg/kg; format: ADME, organism-based; details: in vivo
Procedure, shortened: (§2)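 Mice (12 per treatment group) received a single dose, either intravenously at 3 mg/kg or orally at 10 mg/kg. Plasma exposure was followed over 24 h to derive AUC(0–24 h) in μM·min, t1/2 and tmax in min, and Cmax in μM. Oral bioavailability (F%) was derived from the oral versus i.v. data.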

[8] = Cmax in BALB/c mouse at 10 mg/kg, po; format: ADME, organism-based; design: dose 10 mg/kg, route oral; details: in vivo; procedure, shortened: as §2
[9] = Cmax in BALB/c mouse at 3 mg/kg, iv; format: ADME, organism-based; design: dose 3 mg/kg, route intravenous; details: in vivo; procedure, shortened: as §2
[10] = Tmax in BALB/c mouse at 10 mg/kg, po; format: ADME, organism-based; design: dose 10 mg/kg, route oral; details: in vivo; procedure, shortened: as §2
[11] = Tmax in BALB/c mouse at 3 mg/kg, iv; format: ADME, organism-based; design: dose 3 mg/kg, route intravenous; details: in vivo; procedure, shortened: as §2
[12] = Half life in BALB/c mouse at 10 mg/kg, po; format: ADME, organism-based; design: dose 10 mg/kg, route oral; details: in vivo; procedure, shortened: as §2
[13] = tested on: Mus musculus; assay: AUC (0 to 24 hrs) in BALB/c mouse at 10 mg/kg, po; format: ADME, organism-based, Plasma; design: time < 24 hr, dose 10 mg/kg, route oral; details: in vivo; procedure, shortened: as §2
[14] = Half life in BALB/c mouse at 3 mg/kg, iv; format: ADME, organism-based; design: dose 3 mg/kg, route intravenous; details: in vivo; procedure, shortened: as §2
[15] = tested on: Mus musculus; assay: AUC (0 to 24 hrs) in BALB/c mouse at 3 mg/kg, iv; format: ADME, organism-based, Plasma; design: time < 24 hr, dose 3 mg/kg, route intravenous; details: in vivo; procedure, shortened: as §2
[16] = target: Cytochrome P450 3A4 (Homo sapiens, UniProt P08684); assay: Inhibition of human recombinant CYP3A4 after 20 mins by LC/MS/MS analysis; format: ADME
Cytochrome P450 3A4, sequence (P08684 whole entry): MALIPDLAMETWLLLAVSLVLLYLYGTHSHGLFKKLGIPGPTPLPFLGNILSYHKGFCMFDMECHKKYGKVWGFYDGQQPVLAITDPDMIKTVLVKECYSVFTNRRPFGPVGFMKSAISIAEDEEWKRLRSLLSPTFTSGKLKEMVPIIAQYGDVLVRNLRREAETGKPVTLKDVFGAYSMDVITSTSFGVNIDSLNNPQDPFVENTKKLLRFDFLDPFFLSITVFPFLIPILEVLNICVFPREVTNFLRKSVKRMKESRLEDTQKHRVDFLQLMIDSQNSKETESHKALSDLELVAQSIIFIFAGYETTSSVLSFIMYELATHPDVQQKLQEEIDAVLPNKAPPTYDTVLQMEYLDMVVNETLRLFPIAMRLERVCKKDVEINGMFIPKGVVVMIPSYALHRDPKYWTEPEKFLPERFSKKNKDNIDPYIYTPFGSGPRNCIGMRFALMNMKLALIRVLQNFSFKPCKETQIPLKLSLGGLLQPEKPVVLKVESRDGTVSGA

[17] = target: Cytochrome P450 2C9 (Homo sapiens, UniProt P11712); assay: Inhibition of human recombinant CYP2C9 after 20 mins by LC/MS/MS analysis; format: ADME
Cytochrome P450 2C9, sequence (P11712 whole entry): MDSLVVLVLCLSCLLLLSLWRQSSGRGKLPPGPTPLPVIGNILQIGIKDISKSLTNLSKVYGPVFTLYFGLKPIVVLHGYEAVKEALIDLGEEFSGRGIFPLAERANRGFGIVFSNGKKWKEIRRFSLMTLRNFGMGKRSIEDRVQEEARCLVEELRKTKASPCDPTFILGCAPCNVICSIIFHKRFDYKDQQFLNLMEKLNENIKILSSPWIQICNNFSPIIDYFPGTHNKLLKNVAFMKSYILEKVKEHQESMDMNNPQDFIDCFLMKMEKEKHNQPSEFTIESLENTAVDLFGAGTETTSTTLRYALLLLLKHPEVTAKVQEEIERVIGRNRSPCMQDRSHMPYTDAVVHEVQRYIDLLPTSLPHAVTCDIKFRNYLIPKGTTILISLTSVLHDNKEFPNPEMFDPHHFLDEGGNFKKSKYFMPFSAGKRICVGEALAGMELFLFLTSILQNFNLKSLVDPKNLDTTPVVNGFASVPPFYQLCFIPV

[18] = target: Cytochrome P450 2D6 (Homo sapiens, UniProt P10635); assay: Inhibition of human recombinant CYP2D6 after 20 mins by LC/MS/MS analysis; format: ADME
Cytochrome P450 2D6, sequence (P10635 whole entry): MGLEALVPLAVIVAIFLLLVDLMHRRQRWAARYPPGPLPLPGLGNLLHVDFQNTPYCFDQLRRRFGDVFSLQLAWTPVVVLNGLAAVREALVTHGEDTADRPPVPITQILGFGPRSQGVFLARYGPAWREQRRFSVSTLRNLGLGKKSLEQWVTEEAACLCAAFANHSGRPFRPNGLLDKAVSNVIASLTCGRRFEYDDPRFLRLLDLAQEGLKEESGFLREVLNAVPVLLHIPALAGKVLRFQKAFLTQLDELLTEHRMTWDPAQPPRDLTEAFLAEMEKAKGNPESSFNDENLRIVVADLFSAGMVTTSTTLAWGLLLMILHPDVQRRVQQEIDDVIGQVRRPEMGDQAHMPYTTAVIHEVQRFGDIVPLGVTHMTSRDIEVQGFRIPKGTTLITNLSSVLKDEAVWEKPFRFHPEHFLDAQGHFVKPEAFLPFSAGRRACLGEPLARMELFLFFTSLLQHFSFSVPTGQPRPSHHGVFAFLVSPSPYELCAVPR

[19] = target: T2, Cytochrome P450 1A2 (Homo sapiens, UniProt P05177); assay: Inhibition of human recombinant CYP1A2 after 20 mins by LC/MS/MS analysis; format: ADME
T2 sequence (P05177 whole entry): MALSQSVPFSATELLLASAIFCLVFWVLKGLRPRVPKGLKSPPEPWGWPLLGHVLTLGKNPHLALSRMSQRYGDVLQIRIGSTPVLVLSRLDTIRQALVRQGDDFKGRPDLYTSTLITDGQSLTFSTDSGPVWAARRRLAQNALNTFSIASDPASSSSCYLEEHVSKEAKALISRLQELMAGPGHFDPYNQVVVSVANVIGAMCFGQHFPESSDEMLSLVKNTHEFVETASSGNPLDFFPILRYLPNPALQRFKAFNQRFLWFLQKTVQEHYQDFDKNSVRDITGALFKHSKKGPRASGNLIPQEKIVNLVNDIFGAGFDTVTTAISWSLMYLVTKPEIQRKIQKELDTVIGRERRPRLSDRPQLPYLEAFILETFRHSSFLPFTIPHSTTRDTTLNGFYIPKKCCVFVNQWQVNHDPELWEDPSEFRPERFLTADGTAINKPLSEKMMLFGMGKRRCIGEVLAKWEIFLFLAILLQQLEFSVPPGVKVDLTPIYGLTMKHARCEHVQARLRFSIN

[20] = tested on: K562; assay: Cytotoxicity against human K562 cells after 48 hrs by CellTiter-Glo assay; format: functional, cell-based; details: K562, 48 h
[21] = target: Voltage-gated inwardly rectifying potassium channel KCNH2 (Homo sapiens, UniProt Q12809); assay: Inhibition of human ERG channel by patch clamp assay
Voltage-gated inwardly rectifying potassium channel KCNH2, sequence (Q12809 whole entry): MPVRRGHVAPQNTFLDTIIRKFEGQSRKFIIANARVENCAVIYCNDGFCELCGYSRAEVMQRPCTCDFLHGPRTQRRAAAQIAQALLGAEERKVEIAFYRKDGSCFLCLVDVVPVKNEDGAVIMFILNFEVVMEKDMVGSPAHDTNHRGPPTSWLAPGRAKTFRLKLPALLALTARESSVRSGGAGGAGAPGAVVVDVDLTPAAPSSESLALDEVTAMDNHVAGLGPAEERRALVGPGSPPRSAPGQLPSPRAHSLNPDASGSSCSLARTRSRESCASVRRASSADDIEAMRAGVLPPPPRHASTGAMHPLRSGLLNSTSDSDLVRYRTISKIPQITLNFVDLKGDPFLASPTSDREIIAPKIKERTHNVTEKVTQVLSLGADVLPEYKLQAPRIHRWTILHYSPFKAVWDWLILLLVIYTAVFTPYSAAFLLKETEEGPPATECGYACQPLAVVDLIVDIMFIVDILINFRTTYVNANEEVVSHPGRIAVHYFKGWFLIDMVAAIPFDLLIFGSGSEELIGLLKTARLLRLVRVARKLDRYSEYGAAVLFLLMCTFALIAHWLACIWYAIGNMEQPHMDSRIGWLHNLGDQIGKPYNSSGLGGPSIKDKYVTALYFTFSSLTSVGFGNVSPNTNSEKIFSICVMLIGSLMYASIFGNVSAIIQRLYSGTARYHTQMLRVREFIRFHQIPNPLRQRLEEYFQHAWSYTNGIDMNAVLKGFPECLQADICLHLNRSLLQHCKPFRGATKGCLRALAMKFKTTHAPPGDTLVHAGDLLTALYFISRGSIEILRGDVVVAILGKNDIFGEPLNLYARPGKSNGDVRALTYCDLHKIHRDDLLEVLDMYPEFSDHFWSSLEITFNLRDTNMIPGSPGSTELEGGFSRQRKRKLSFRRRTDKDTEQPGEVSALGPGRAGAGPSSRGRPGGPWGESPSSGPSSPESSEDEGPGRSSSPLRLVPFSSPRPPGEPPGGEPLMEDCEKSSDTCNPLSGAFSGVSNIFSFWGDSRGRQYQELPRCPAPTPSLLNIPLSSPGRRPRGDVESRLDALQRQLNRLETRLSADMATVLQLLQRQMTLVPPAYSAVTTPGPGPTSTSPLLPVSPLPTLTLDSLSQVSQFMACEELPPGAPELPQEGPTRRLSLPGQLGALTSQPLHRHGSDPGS

[22] = tested on: SW-620; assay: Cytotoxicity against human SW620 cells after 48 hrs by CellTiter-Glo assay; format: functional, cell-based; details: SW-620, 48 h
[23] = tested on: A549; assay: Cytotoxicity against human A549 cells after 48 hrs by CellTiter-Glo assay; format: functional, cell-based; details: A549, 48 h
[24] = target: T1, Epidermal growth factor receptor; details: A-431, at 1 µM

**Q.** Which results are given for `Fc1ccc(Nc2ncnc3cc4c(cc23)NCCO4)cc1Cl`?
**A.** Ratio IC50 [1]: 20000; IC50 [2]: 0.00129 µM

**Q.** For `CN(C)C/C=C/C(=O)N1CCOc2cc3ncnc(Nc4ccc(F)c(Cl)c4)c3cc21`, which inhibition [3] is on record?
**A.** Its inhibition is “Active”.

**Q.** And the Activity [4]?
**A.** Its Activity is “Non-toxic”.

**Q.** And the Activity [5]?
**A.** The Activity was “Non-toxic”.

**Q.** And the inhibition in vivo at 200 mg/kg/day [6]?
**A.** The inhibition in vivo at 200 mg/kg/day was 66.8%.

**Q.** What about the F [7] of the same compound?
**A.** The F was 26.1%.

**Q.** And the Cmax [8]?
**A.** Its Cmax is 360 nM.

**Q.** What about the Cmax [9] of the same compound?
**A.** The Cmax was 290 nM.

**Q.** And the Tmax [10]?
**A.** The Tmax was 0.75 h.

**Q.** What about the Tmax [11] of the same compound?
**A.** Its Tmax is 2 min.

**Q.** What about the half-life [12] of the same compound?
**A.** The half-life was 9.13 h.

**Q.** What about the AUC [13] of the same compound?
**A.** The AUC was 133 µM·min.

**Q.** And the half-life [14]?
**A.** The half-life was 12.7 h.

**Q.** And the AUC [15]?
**A.** The AUC was 25.4 µM·min.

**Q.** And the IC50 [16]?
**A.** The IC50 was > 10 µM.

**Q.** What about the IC50 [17] of the same compound?
**A.** Its IC50 is > 10 µM.

**Q.** And the IC50 [18]?
**A.** Its IC50 is > 10 µM.

**Q.** What about the IC50 [19] of the same compound?
**A.** Its IC50 is > 10 µM.

**Q.** And the IC50 [20]?
**A.** The IC50 was > 10 µM.

**Q.** What about the IC50 [21] of the same compound?
**A.** The IC50 was > 10 µM.

**Q.** And the IC50 [22]?
**A.** Its IC50 is 25.4 µM.

**Q.** What about the IC50 [23] of the same compound?
**A.** The IC50 was > 10 µM.

**Q.** What about the inhibition [24] of the same compound?
**A.** The inhibition was “Active”.

**Q.** For `COc1cc2ncnc(Nc3ccc(F)c(Cl)c3)c2cc1OCCCN1CCOCC1` [GEFITINIB], which Activity [4] is on record?
**A.** Its Activity is “Non-toxic”.

**Q.** What about the Activity [5] of the same compound?
**A.** Its Activity is “Non-toxic”.

**Q.** For `CN(C)C/C=C/C(=O)N1CCOc2cc3ncnc(Nc4ccc(OCc5cccc(F)c5)c(Cl)c4)c3cc21`, which inhibition [3] is on record?
**A.** The inhibition was “Active”.

**Q.** And the IC50 [16]?
**A.** Its IC50 is > 10 µM.

**Q.** What about the IC50 [17] of the same compound?
**A.** Its IC50 is > 10 µM.

**Q.** What about the IC50 [18] of the same compound?
**A.** The IC50 was > 10 µM.

**Q.** What about the IC50 [19] of the same compound?
**A.** Its IC50 is > 10 µM.

**Q.** And the IC50 [20]?
**A.** Its IC50 is > 10 µM.

**Q.** And the IC50 [22]?
**A.** The IC50 was 6.2 µM.

**Q.** What about the IC50 [23] of the same compound?
**A.** The IC50 was > 10 µM.
